Results published in publication PMC7614192 (Biomedicine & pharmacotherapy = Biomedecine & …, 2022).

Assays:
[1] = system: mouse model of multiple sclerosis; conditions: oral application; cited from earlier work
[2] = system: primary human lymphocytes; conditions: primary human lymphocytes in vitro; cited from earlier work
[3] = system: activated human PBMC / T lymphocytes; test: Cell cycle progression by DNA content; type: cell-based; conditions: cyclotides, 72 h, PI staining, n = 3
How it was run: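 PBMC were activated with anti-CD3/anti-CD28 (100 ng/mL each) and incubated 72 h with test compound or CsA. Cells were washed, fixed and permeabilised in 70% ice-cold ethanol, then stained with PI plus RNase. Flow cytometry gave the share of living lymphocytes in each cell-cycle phase, reported as mean of three independent experiments.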

[4] = system: activated human primary T cells (PBMC); test: Cell division tracking using CFSE; type: cell-based; conditions: cyclotides, anti-CD3/anti-CD28 stimulated human PBMC, 72 h, n = 3
How it was run: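 PBMC at 5 × 10^6 cells/mL in PBS were labelled with CFSE (5 mM stock diluted 1/1000) for 10 min at 37 °C, and labelling was stopped by washing in complete medium. Cells (2 × 10^5) were activated with anti-CD3/anti-CD28 (100 ng/mL each) and cultured 72 h with test compound or CsA 4.16 μM. Proliferating cells were read by flow cytometry and normalised to the stimulated control. Mean ± SD, n = 3.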

[5] = system: activated human PBMC / T lymphocytes; test: Apoptosis and necrosis by annexin V and propidium iodide staining; type: cell-based; conditions: cyclotides, annexin V-FITC/PI, n = 3
How it was run: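 Donor PBMC (2 × 10^5) in RPMI 1640 with 10% heat-inactivated FBS and 2 mM L-glutamine at 37 °C, 5% CO2. Activated with anti-CD3 (HIT3) and anti-CD28 (28.6), 100 ng/mL each, then exposed to test compound. Annexin V-FITC/PI double staining by flow cytometry, normalised to the stimulated control. Camptothecin was the apoptosis control and Triton X-100 (0.5%) the necrosis control. Mean ± SD, n = 3, ANOVA/Dunnett.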

CD107a on CD8+ T cells = test: CD8+ T cell degranulation; type: cell-based, human; conditions: cyclotides; activated PBMC 24 h, PMA/ionomycin 4 h, MFI of CD107a, n = 3
How it was run: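 Anti-CD3/anti-CD28 (100 ng/mL each) activated PBMC (2 × 10^5) were treated with test compound, CsA (4.16 μM) or camptothecin (300 μM) for 24 h. They were then restimulated with PMA (50 ng/mL) and ionomycin (500 ng/mL) for 4 h. Staining used CD107a-PE with GolgiStop, read by flow cytometry. CD107a MFI is expressed relative to the stimulated control. n = 3.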

CD25 on T lymphocytes = test: CD25 activation marker detection; type: cell-based, human; conditions: cyclotides; activated PBMC, 24 h, n = 3
How it was run: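 PBMC (2 × 10^5) were stimulated with anti-CD3/anti-CD28 mAbs (100 ng/mL each) and exposed to test compound for 24 h. Controls were CsA 4.16 μM and camptothecin 300 μM. Stained with anti-CD25-PE plus anti-CD4-APC and read by flow cytometry. Result is the percentage of CD4+ and CD4− T cells expressing CD25, relative to the untreated stimulated control. n = 3, ANOVA/Dunnett.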

Substance	clinical scores [1]	effect on T cell proliferation [2]	concentration with significant reduction in the number of cells in the G2-phase [3] [µM]	concentration with significant reduction in T cell proliferation [4] [µM]	concentration with significant increase in the number of apoptotic cells [5] [µM]	concentration with significant rise in degranulation levels (CD107a) (CD107a on CD8+ T cells) [µM]	concentration with significant reduction of CD25 expression (CD25 on T lymphocytes) [µM]	concentration with significant reduction in CD107a levels (CD107a on CD8+ T cells) [µM]	concentration with significant induction of necrosis [5] [µM]
T20K (GLPVCGETCVGGTCNTPGCKCSWPVCTRN; not fully specified; Kalata-B1 cyclic backbone; UniProt P56254 89-117, looked up, variant T20K)	significant delay and reductions in clinical scores	inhibition of T cell proliferation							
c-CGESCVFIPCFSSVIGCSCKNKVCYRNGVIP (bicyclic or more) [caripe 12]			30	30	30	3			
c-CGESCVFIPCFSTVIGCSCKNKVCYRNGVIP (bicyclic or more) [caripe 10]			10	10	10		10	10	
c-CGESCVFIPCFTSVFGCSCKDKVCYRNGIP (bicyclic or more) [caripe 13]				30					30
c-CGESCVFIPCISTVIGCSCKKKVCYRNGVIP (bicyclic or more) [caripe 11]			30	30	10	3			
c-CGESCVFIPCITAAIGCSCKKKVCYRNGVIP (bicyclic or more) [caripe 8]			30	10		3	10	10	10
cyclo-CGESCVFIPCTVTALLGCSCKNKVCYRNGIP (bicyclic or more) [caripe 7]			10	10			10	10	3
